ChEMBL document CHEMBL3108739, “Activation and inhibition of thermosensitive TRP channels by voacangine, an alkaloid present in Voacanga africana, an African tree” (J Nat Prod, 2014)
Active and inactive are the calls of the source. No cut-off for these calls is given here.

Experiments:
[1] = target: T1, Transient receptor potential cation channel subfamily A member 1 (Homo sapiens, UniProt O75762); assay: Agonist activity at TRPA1 isolated from human W138 cells expressed in HEK293T cells assessed as intracellular Ca2+ influx at 10 to 100 uM by Fluo-4 AM staining-based fluorescence analysis relative to allylisothiocyanate; format: cell-based
Summary of the method: (§1)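 Tetracycline-induced (1 μg/mL) stable hTRPA1 in HEK T-REx cells, Fluo-4 AM loaded (3 μM, 1 h, 37 °C) in HEPES buffer pH 7.4 with probenecid; Ca2+ read at 37 °C. Compound 0.01−100 μM; HC-030031 30 μM pretreated 3 min. Responses as % of 5 μM ionomycin or of 100 μM AITC; TREx cells without TRPA1 as control; n = 4−8.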

[2] = target: T1, Transient receptor potential cation channel subfamily A member 1; assay: Agonist activity at TRPA1 isolated from human W138 cells expressed in HEK T-REx cells assessed as intracellular Ca2+ influx at 10 to 100 uM by Fluo-4 AM staining-based fluorescence analysis; format: cell-based; summary of the method: as §1
[3] = target: T1, Transient receptor potential cation channel subfamily A member 1; assay: Agonist activity at TRPA1 isolated from human W138 cells expressed in HEK293T cells assessed as intracellular Ca2+ influx by Fluo-4 AM staining-based fluorescence analysis; format: cell-based
Summary of the method: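 Tetracycline-induced (1 μg/mL) stable hTRPA1 in HEK T-REx cells, Fluo-4 AM loaded (3 μM, 1 h, 37 °C) in HEPES buffer pH 7.4 with probenecid; Ca2+ read at 37 °C. Responses as % of 5 μM ionomycin or of 100 μM AITC; TREx cells without TRPA1 as control; n = 4−8.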

[4] = target: T2, Transient receptor potential cation channel subfamily V member 1 (Homo sapiens, UniProt Q8NER1); assay: Antagonist activity at human brain TRPV1 expressed in HEK293T cells assessed as inhibition of CAP-induced intracellular Ca2+ influx by fluorescence-based assay; format: cell-based, HEK-293T
Summary of the method: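 hTRPV1-HEK293T, Fluo-4 Ca2+ at 37 °C; antagonist (0.3−100 μM) preincubated 3 min then 0.01 μM capsaicin; DMSO final 0.1−1%. IC50 from dose−inhibition curves; data as % of 10 μM capsaicin.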

[5] = target: T2, Transient receptor potential cation channel subfamily V member 1; assay: Competitive antagonist activity at human brain TRPV1 expressed in HEK293T cells assessed as inhibition of CAP-induced intracellular Ca2+ influx at 50 uM preincubated for 3 mins followed by CAP challenge measured after 10 mins of post compound washout; format: cell-based; conditions: HEK-293T
Summary of the method: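 hTRPV1-HEK293T cells incubated 3 min with 50 μM compound, washed six times with buffer, kept 10 min at 37 °C in dark, then challenged with 0.01 μM capsaicin; Fluo-4 Ca2+ read-out as % of 10 μM capsaicin.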

[6] = target: T2, Transient receptor potential cation channel subfamily V member 1; assay: Competitive antagonist activity at […] Wistar rat DRG neurons assessed as inhibition of CAP-induced intracellular Ca2+ influx at 100 uM preincubated for 3 mins followed by CAP challenge; format: cell-based
Summary of the method: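 Primary DRG neurons from 4-week-old Wistar rats, collagenase-dissociated, cultured with NGF 24−36 h. Fluo-4 Ca2+ imaging with superfusion of 0.1 μM capsaicin and 100 μM compound.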

[7] = target: T3, Transient receptor potential cation channel subfamily V member 3 (Homo sapiens) (UniProt Q8NET8); assay: Antagonist activity at human TRPV3 expressed in HEK293T cells assessed as menthol-induced intracellular Ca2+ influx at 100 uM by Fluo-4 AM staining-based fluorescence analysis; format: cell-based; conditions: HEK-293T
T3 sequence (whole entry): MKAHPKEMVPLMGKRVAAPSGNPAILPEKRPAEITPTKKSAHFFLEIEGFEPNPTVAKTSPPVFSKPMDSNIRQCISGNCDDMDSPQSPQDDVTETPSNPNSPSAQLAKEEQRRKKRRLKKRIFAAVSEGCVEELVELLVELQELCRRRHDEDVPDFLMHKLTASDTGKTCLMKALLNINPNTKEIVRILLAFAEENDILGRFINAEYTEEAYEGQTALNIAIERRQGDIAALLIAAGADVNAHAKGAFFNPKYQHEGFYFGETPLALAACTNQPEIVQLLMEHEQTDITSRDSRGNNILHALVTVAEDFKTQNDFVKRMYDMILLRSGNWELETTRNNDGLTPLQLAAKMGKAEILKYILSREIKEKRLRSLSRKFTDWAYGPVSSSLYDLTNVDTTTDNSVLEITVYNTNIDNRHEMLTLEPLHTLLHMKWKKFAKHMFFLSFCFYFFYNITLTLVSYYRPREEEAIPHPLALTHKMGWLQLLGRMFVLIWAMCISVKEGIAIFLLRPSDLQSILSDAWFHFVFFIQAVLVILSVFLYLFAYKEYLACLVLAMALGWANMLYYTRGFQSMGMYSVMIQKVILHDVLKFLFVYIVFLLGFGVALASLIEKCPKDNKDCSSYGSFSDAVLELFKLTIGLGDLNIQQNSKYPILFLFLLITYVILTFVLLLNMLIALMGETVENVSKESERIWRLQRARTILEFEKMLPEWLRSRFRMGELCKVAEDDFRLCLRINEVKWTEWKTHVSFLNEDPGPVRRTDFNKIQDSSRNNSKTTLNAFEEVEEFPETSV
Summary of the method: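 hTRPV3 transiently expressed in HEK293T; loading and assay at 25 °C, Fluo-4 with probenecid buffer pH 7.4. Agonist 100 and 300 μM menthol, 5 μM ruthenium red as reference; 100 μM compound alone or pretreated 3 min. Data as % of 1000 μM menthol.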

[8] = target: T2, Transient receptor potential cation channel subfamily V member 1; assay: Antagonist activity at human brain TRPV1 expressed in HEK293T cells assessed as CAP-induced intracellular Ca2+ influx at 100 uM by Fluo-4 AM staining-based fluorescence analysis; format: cell-based; conditions: HEK-293T
Summary of the method: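 Stable hTRPV1 in HEK293T (G418 selected), Fluo-4 loaded, 37 °C. 100 μM compound alone, or pretreated 3 min before 0.01 μM capsaicin; 10 μM BCTC reference. Data as % of 10 μM capsaicin.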

[9] = target: Transient receptor potential cation channel subfamily M member 8 (Mus musculus) (UniProt Q8R4D5); conditions: Dorsal root ganglion, HEK T-REx, 100 uM
[10] = target: Transient receptor potential cation channel subfamily M member 8 (Mus musculus) (UniProt Q8R4D5); conditions: Dorsal root ganglion, HEK T-REx, 100 uM; remark: listed apart in the source
[11] = target: Transient receptor potential cation channel subfamily M member 8 (Mus musculus) (UniProt Q8R4D5); conditions: Dorsal root ganglion, HEK T-REx, 100 uM; remark: listed apart in the source
[12] = target: Transient receptor potential cation channel subfamily M member 8 (Mus musculus) (UniProt Q8R4D5); conditions: Dorsal root ganglion, HEK T-REx, 100 uM; remark: listed apart in the source
[13] = target: Transient receptor potential cation channel subfamily M member 8 (Mus musculus) (UniProt Q8R4D5); conditions: Dorsal root ganglion, HEK T-REx, 10 to 50 uM
[14] = target: T2, Transient receptor potential cation channel subfamily V member 1; assay: Antagonist activity at human brain TRPV1 expressed in HEK293T cells assessed as inhibition of proton-induced intracellular Ca2+ influx at 10 uM by fluorescence-based assay; conditions: HEK-293T

Sequence of Transient receptor potential cation channel subfamily M member 8 (Mus musculus) (Q8R4D5 whole entry): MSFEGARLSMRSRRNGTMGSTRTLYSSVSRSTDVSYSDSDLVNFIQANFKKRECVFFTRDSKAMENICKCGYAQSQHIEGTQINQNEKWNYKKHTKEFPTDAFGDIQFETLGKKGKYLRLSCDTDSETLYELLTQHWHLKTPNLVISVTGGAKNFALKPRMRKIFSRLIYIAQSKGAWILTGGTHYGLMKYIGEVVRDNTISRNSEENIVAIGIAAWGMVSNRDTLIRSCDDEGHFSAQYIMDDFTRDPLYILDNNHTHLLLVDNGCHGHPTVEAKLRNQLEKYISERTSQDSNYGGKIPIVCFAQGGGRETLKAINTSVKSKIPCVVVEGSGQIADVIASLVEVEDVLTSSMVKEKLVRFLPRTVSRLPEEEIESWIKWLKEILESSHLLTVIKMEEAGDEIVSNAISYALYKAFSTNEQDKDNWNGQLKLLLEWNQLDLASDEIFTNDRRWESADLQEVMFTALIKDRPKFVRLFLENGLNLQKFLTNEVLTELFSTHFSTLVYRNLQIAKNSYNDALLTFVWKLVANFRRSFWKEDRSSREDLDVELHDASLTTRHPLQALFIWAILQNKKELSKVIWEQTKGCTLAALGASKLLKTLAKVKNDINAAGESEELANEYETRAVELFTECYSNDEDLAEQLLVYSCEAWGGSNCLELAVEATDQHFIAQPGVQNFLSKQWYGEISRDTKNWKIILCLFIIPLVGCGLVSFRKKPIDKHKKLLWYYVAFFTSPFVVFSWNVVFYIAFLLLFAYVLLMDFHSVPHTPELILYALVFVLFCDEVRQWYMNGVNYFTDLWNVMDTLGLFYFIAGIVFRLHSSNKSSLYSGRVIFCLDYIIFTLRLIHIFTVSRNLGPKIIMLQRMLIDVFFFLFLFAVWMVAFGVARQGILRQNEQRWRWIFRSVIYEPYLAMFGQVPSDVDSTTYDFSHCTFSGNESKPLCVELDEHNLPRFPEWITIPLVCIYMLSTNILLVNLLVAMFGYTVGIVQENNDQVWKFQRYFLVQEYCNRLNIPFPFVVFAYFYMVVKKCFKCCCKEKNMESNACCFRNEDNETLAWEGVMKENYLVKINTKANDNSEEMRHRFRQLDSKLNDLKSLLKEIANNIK
T1 sequence (O75762 whole entry): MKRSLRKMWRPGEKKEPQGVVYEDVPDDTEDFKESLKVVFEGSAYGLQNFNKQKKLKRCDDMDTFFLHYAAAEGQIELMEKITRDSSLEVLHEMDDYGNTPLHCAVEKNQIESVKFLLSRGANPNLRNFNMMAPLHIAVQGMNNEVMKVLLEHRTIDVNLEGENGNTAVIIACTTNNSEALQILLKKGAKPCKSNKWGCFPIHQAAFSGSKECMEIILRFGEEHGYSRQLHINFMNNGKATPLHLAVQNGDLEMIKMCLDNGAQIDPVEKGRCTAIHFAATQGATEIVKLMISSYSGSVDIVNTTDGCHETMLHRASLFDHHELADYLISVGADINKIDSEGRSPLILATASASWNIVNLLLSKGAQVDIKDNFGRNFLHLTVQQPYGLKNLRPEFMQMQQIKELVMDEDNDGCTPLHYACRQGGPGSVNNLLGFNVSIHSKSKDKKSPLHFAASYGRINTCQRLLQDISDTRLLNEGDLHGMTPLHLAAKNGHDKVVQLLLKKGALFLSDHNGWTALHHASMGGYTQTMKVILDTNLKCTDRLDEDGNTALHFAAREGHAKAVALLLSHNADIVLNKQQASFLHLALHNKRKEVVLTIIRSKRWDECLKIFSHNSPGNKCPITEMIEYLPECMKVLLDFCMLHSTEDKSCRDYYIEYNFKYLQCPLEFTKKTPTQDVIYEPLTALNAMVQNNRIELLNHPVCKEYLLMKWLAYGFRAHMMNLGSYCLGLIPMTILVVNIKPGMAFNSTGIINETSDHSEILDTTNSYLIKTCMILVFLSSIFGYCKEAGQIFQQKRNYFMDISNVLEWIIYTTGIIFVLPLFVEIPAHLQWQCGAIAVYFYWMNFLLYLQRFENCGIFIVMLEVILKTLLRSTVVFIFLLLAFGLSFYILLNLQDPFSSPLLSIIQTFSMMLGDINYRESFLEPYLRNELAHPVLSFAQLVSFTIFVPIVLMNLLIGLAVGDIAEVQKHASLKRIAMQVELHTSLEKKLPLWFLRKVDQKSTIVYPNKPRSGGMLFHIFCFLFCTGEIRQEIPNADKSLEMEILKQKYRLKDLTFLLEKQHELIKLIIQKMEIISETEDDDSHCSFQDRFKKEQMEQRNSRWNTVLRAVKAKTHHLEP
T2 sequence (Q8NER1 whole entry): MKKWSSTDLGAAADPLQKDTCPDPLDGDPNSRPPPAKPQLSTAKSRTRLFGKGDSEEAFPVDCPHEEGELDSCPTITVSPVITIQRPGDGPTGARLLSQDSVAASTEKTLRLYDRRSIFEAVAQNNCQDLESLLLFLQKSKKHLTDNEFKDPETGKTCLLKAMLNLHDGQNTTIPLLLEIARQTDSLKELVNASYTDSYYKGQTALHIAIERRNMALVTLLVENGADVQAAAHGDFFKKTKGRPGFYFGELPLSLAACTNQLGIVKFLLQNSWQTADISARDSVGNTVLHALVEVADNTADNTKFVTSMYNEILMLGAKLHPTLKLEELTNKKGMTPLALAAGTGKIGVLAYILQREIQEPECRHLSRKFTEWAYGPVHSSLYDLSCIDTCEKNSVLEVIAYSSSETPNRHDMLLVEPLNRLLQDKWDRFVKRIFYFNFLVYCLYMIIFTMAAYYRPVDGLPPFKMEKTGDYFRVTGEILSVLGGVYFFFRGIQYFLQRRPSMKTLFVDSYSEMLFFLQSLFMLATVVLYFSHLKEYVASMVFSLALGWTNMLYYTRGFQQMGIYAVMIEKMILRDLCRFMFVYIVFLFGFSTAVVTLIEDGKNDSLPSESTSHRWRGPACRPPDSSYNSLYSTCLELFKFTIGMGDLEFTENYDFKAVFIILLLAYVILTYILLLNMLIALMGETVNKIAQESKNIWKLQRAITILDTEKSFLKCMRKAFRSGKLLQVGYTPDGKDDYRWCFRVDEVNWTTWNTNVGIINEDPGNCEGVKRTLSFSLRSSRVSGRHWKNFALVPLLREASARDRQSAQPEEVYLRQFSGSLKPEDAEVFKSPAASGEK

Compound: CC[C@H]1C[C@@H]2CN3CCc4c([nH]c5ccc(OC)cc45)[C@](C(=O)OC)(C2)[C@H]13 [VOACANGINE]
- Activity [1]: 98%
- Activity [2]: inactive
- EC50 [3]: 8 µM
- Activity ([3]; HEK-293T): Dose-dependent effect
- IC50 [4]: 50 µM
- inhibition ([4]; HEK-293T): Dose-dependent effect
- inhibition [5]: inactive
- inhibition [6]: Active
- Activity [7]: inactive
- Activity [8]: Active
- inhibition [9]: Active
- inhibition [10]: Active
- inhibition [11]: inactive
- inhibition [12]: inactive
- inhibition [13]: inactive
- inhibition [14]: inactive
